Measured values from different studies.
Lines come from different studies, so protocols differ.
Target: Casein kinase I isoform gamma-1 (CSNK1G1, Homo sapiens, UniProt Q9HCP0)

SMILES	read-out	technique	concentration	remaining binding
FC(F)(F)Oc1cccc(-c2cnc3ccc(-c4ccncc4)nn23)c1	cell-free assay	competition with immobilised ligand	5 µM	67%
CN(C)c1nccc(-c2cnc3ncccn23)n1	binding		1 µM	81%
CCCCN(CCCC)C(=O)CN1C[C@H](c2cc(OC)c3c(c2)OCO3)[C@@H](C(=O)O)[C@@H]1CC(C)(C)CCC	cell-free assay	competition with immobilised ligand	1 µM	100%
O=C(c1ccc(Nc2ncc(Cl)c(-c3ccc(Cl)s3)n2)cc1)N1CCC(N2CCCC2)CC1	binding	competition with immobilised ligand	1 µM	80%
COc1cnc(Nc2cccc(S(N)(=O)=O)c2)nc1N1CCN(c2ccccc2)CC1	binding	competition with immobilised ligand	1 µM	100%
CO[C@@H](C)c1c(Nc2ccc([C@H](N(C)C(=O)C3CCS(=O)(=O)CC3)C(F)(F)F)cc2)cnc2cc(Cl)nn12	cell-free assay	competition with immobilised ligand	1 µM	100%
O=C(NCC1CCOCC1)c1n[nH]cc1NC(=O)c1c(F)cccc1F	binding	competition with immobilised ligand	1 µM	78%
N[C@H]1CCN(c2nccc(-c3cnn4ncccc34)n2)C1	binding		1 µM	82%
NS(=O)(=O)c1cc(NC(=O)Cc2ccccc2)ccc1Oc1cccc(Cl)c1	cell-free assay	competition with immobilised ligand	1 µM	89%
CN(C)c1ncc(F)c(-c2cnn3ncccc23)n1	binding		1 µM	74%
O=C(NS(=O)(=O)c1ccc(NCC2CCOCC2)c([N+](=O)[O-])c1)c1ccc(N2CCN(Cc3ccc(C(F)(F)F)cc3-c3ccc(Cl)cc3)CC2)cc1Oc1cnc2[nH]ccc2c1	cell-free assay	competition with immobilised ligand	1 µM	95%
O=C(c1ccc(Nc2ncc(Cl)c(-c3cc4ccccc4s3)n2)cc1)N1CCC(N2CCCC2)CC1	binding	competition with immobilised ligand	1 µM	80%
C[C@@H]1CCN(c2nccc(-c3cnn4ncccc34)n2)C1	binding		1 µM	87%
COc1cccc(CNC(=O)c2nc3scc(COCc4ccc(C(=O)O)cc4)c3c(=O)[nH]2)c1	cell-free assay	competition with immobilised ligand	1 µM	100%
CN(CCCC(F)(F)F)c1nccc(-c2cnn3ncccc23)n1	binding		1 µM	100%
CC(=O)c1c(NS(C)(=O)=O)c2cc(-c3ccc(Cl)cc3)c(-c3ccc(Cl)cc3Cl)nc2n(C)c1=O	cell-free assay	competition with immobilised ligand	1 µM	92%
CC1CCCN1c1nccc(-c2cnn3ncccc23)n1 (stereo not drawn)	binding		1 µM	100%
Nc1ncc2c(n1)-c1c([nH]c3ccc(C#CC4CC4)cc13)CCCC2	binding	competition with immobilised ligand	1 µM	79%
